The text below walks through data of paper PMC3268354 (Bioorganic & Medicinal Chemistry Letters, 2012).

One test deals with cPLA2α-mediated AA release in human monocytes. Briefly: cPLA2α-mediated AA release in Ca2+-ionophore A23187-stimulated human monocytes. The note with it: human monocytes stimulated with A23187. Type of test: cell-based. In outline: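 Human monocytes were stimulated with Ca2+-ionophore A23187 in the presence of test compound, and arachidonic acid release was measured. Inhibition is expressed as IC50. A reference cPLA2α inhibitor was run as an assay control.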
In the case of “N-{(2S,4R)-4-(biphenyl-2-ylmethyl-isobutyl-amino)-1-[2-(2,4-difluorobenzoyl)-benzoyl]-pyrrolidin-2-ylmethyl}-3-[4-(2,4-dioxothiazolidin-5-ylidenemethyl)-phenyl]acrylamide [Compound 43]”, the “inhibition of AA release” value is listed as “inhibited AA release as expected”.

The subject of the next test is cPLA2α. In words: reported cPLA2α inhibition of training and test set compounds. Type of test: biochemical. The note with it: assigned from reported activity of training set compounds.
For the compound `CCCCCCCCCCCCCCC(=O)C(=O)NCCCC(=O)O` [Compound 1], the “Class (activity class assigned for HipHop refine model)” value (“Class” for short) is reported as “Active”.

`O=C(COc1ccc(SCCCCCc2ccccc2)cc1)COc1ccc(C(=O)O)cc1` [Compound 6]: the “Class” value is recorded as “Highly active”.

For `CCCCCCCCCCOc1ccc(OCC(=O)COc2ccc(C(=O)O)cc2)cc1` [Compound 7], the “Class” value is on record as “Highly active”.

With `O=C(COc1ccc(SCCCCSc2nccs2)cc1)COc1ccc(C(=O)O)cc1` [Compound 14], the “Class” value is “Active”.

With `O=C(COc1ccc(C(=O)O)cc1)COc1ccc(C(=O)NCCCCc2ccccc2)cc1` [Compound 16], the “Class” value is reported as “Inactive”.

As to `CN(CCc1ccccc1)C(=O)CSc1ccc(OCC(=O)COc2ccc(C(=O)O)cc2)cc1` [Compound 17], the “Class” value is listed as “Inactive”.

On to `Cn1ccnc1SCCCCOc1ccc(OCC(=O)COc2ccc(C(=O)O)cc2)cc1` [Compound 18], for which the “Class” value was “Inactive”.
